Where a chain is given by its changes, count along the chain named.
Legend:
QacR(E57A) = molecular target: T1, QacR(E57A) (Staphylococcus aureus, UniProt P0A0N4, E57A); assay: Intrinsic tryptophan fluorescence quenching, QacR; type: binding
T1 sequence (P0A0N4 1-188 E57A): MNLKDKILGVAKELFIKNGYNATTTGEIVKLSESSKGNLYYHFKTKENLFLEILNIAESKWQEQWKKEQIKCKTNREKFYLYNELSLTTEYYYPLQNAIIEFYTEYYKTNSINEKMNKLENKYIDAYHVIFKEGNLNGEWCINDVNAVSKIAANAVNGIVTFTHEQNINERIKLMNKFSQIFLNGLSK

QacR(E57Q) [1] = molecular target: T2, QacR(E57Q) (Staphylococcus aureus, UniProt P0A0N4, E57Q); assay: Intrinsic tryptophan fluorescence quenching, QacR; type: binding
T2 sequence (P0A0N4 1-188 E57Q): T1 sequence (P0A0N4 1-188 E57A) with A57Q

QacR(E57Q/E58Q) [2] = molecular target: T3, QacR(E57Q/E58Q) (Staphylococcus aureus, UniProt P0A0N4, E57Q/E58Q); assay: Intrinsic tryptophan fluorescence quenching, QacR; type: binding
T3 sequence (P0A0N4 1-188 E57Q/E58Q): T1 sequence (P0A0N4 1-188 E57A) with A57Q, E58Q

QacR(E57Q/E58Q) [3] = molecular target: T3, QacR(E57Q/E58Q); assay: Isothermal titration calorimetry, QacR; type: binding
wt QacR = molecular target: T4, wt QacR (Staphylococcus aureus, UniProt P0A0N4); assay: Isothermal titration calorimetry, wt QacR; type: binding
T4 sequence (P0A0N4 1-188): T1 sequence (P0A0N4 1-188 E57A) with A57E

QacR(E57Q) [4] = molecular target: T2, QacR(E57Q); assay: Isothermal titration calorimetry, QacR; type: binding
QacR(E58Q) = molecular target: T5, QacR(E58Q) (Staphylococcus aureus, UniProt P0A0N4, E58Q); assay: Isothermal titration calorimetry, QacR; type: binding
T5 sequence (P0A0N4 1-188 E58Q): T1 sequence (P0A0N4 1-188 E57A) with A57E, E58Q

mutant QacR proteins = assay: Intrinsic tryptophan fluorescence quenching, mutant QacR proteins compared to wt; type: binding, Staphylococcus aureus; settings: all mutant QacR proteins of Table 2 vs wt QacR
How it was run: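 C-terminally His6-tagged QacR variants were expressed in E. coli DH5α, Ni2+-NTA purified, and dialysed into 1 M NaCl, 20 mM Tris-HCl, 5% glycerol, pH 7.5. Kd was derived from quenching of intrinsic tryptophan fluorescence intensity on ligand titration. Ligands came from 2.5 mM stocks in water, diluted in 100 mM NaCl, 15 mM Tris-HCl, 2.5% glycerol, pH 7.5. Each Kd is the mean of three independent experiments.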

Row | SMILES | Kd (QacR(E57A)) [nM] | Kd (QacR(E57Q) [1]) [nM] | Kd (QacR(E57Q/E58Q) [2]) [nM] | increase in binding affinity compared to wt QacR (QacR(E57Q/E58Q) [2]; QacR(E57Q/E58Q) vs wt QacR) [fold] | Kd (QacR(E57Q/E58Q) [3]) [nM] | decrease in binding affinity compared to wt QacR (QacR(E57Q/E58Q) [3]; QacR(E57Q/E58Q) vs wt QacR, ITC) [fold] | Kd (wt QacR) [nM] | Kd (QacR(E57Q) [4]) [nM] | Kd (QacR(E58Q)) [nM] | change in binding affinity of mutant QacR proteins compared to wt QacR (mutant QacR proteins) [fold]
1 | COc1ccc2cc3[n+](cc2c1OC)CCc1cc2c(cc1-3)OCO2 [Be, berberine] | 1880 ± 230 | 1390 ± 150 | 320 ± 150 | 9 | – | – | – | – | – | –
2 | Cc1cc(N)c2ccccc2[n+]1CCCCCCCCCC[n+]1c(C)cc(N)c2ccccc21 [Dq, dequalinium] | – | – | – | – | 5200 ± 3800 | 4 | 1300 ± 300 | 1950 ± 180 | 2400 ± 200 | –
3 | CN(C)c1ccc(C(=C2C=CC(=[N+](C)C)C=C2)c2ccccc2)cc1 [MG, malachite green] | 2980 ± 230 | 1770 ± 170 | 1990 ± 80 | – | – | – | – | – | – | ≤ 2.4

Source: publication PMC2646753 (Biochemistry, 2008)
